According to ChEMBL document CHEMBL1772966, “3,5-Bis(benzylidene)-1-[3-(2-hydroxyethylthio)propanoyl]piperidin-4-ones: a novel cluster of potent tumor-selective cytotoxins” (J Med Chem, 2011):
Calls of active or inactive are those of the source. No cut-off for these calls is given here.

How the values were obtained:
MOLT-4 = assay: Ratio of melphalan IC50 to compound IC50 for human Molt4/C8 cells; type: functional
L1210 [1] = assay: Ratio of melphalan IC50 to compound IC50 for mouse L1210 cells; type: functional
HCT-116 = assay: Anticancer activity against human HCT116 cells; type: functional, cell-based
CCRF-CEM [2] = assay: Ratio of melphalan IC50 to compound IC50 for human CEM cells; type: functional
L1210 [3] = assay: Anticancer activity against mouse L1210 cells after 48 hrs; type: functional, cell-based; conditions: L1210, 48 h
HSC-3 [4] = assay: Cytotoxicity against human HSC3 cells after 48 hrs; type: functional; conditions: HSC-3, 48 h
COLO 205 = assay: Anticancer activity against human COLO205 cells; type: functional, cell-based
[5] = Cytotoxicity against human HPLF cells after 48 hrs; type: cell-based
HSC-4 [6] = assay: Cytotoxicity against human HSC4 cells after 48 hrs; type: functional; conditions: HSC-4, 48 h
SW-620 = assay: Anticancer activity against human SW620 cells; type: functional, cell-based
Mus musculus [7] = assay: Neurotoxicity in mouse at 30 to 300 mg/kg, ip after 0.5 to 4 hrs by rotarod method; type: toxicity, organism-based; parameters: dose 30-300 mg/kg, route intraperitoneal; conditions: in vivo
Procedure, shortened: (§1)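 Mice dosed intraperitoneally at 30, 100 and 300 mg/kg; animals observed for deaths and neurological deficit at 0.5 and 4 h after injection.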

HSC-2 [8] = assay: Induction of mitochondrial pathway-dependent apoptosis in human HSC2 cells assessed as caspase 3 activation at 1 to 3 uM; type: functional, cell-based
Procedure, shortened: (§2)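 Caspase-3 activity measured in lysates of treated HL-60 and HSC-2 cells: 100 μg protein per assay, incubated 2 h with the substrate. Mean ± SD of three experiments.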

HSC-4 [9] = assay: Selectivity index, ratio of average CC50 for normal human cell line to CC50 for human HSC4 cells
HL-60 [10] = assay: Cytotoxicity against human HL60 cells after 48 hrs; type: functional; conditions: HL-60, 48 h
HL-60 [11] = assay: Selectivity index, ratio of average CC50 for normal human cell line to CC50 for human HL-60 cells
[12] = Cytotoxicity against human HGF cells after 48 hrs; type: cell-based
HCC 2998 = assay: Anticancer activity against human HCC2998 cells; type: functional, cell-based
[13] = Anticancer activity against human Molt4/C8 cells after 72 hrs; type: functional, cell-based; conditions: MOLT-4, 72 h
Mus musculus [14] = assay: Toxicity in mouse assessed as mortality at 30 to 300 mg/kg, ip after 0.5 to 4 hrs; type: organism-based; parameters: dose 30-300 mg/kg, route intraperitoneal; conditions: in vivo; procedure, shortened: as §1
HSC-2 [15] = assay: Induction of mitochondrial pathway-dependent apoptosis in human HSC2 cells assessed as DNA fragmentation at 0.5 to 8 uM after 6 hrs by agarose gel electrophoresis; type: functional, cell-based
Procedure, shortened: (§3)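 Cells exposed 6 h to a range of concentrations; a UV-irradiated comparison was given 1 min of UV. Treated and control cells were then held 3 h in regular culture medium, after which DNA was extracted and run on 2% agarose gel electrophoresis.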

HCT-15 = assay: Anticancer activity against human HCT15 cells; type: functional, cell-based
KM12 = assay: Anticancer activity against human KM12 cells; type: functional, cell-based
HSC-2 [16] = assay: Selectivity index, ratio of average CC50 for normal human cell line to CC50 for human HSC2 cells
RPMI-8226 = assay: Anticancer activity against human RPMI8226 cells; type: functional, cell-based
CCRF-CEM [17] = assay: Anticancer activity against human CCRF-CEM cells; type: functional, cell-based
HL-60 [18] = assay: Induction of mitochondrial pathway-dependent apoptosis in human HL60 cells assessed as DNA fragmentation at 0.5 to 8 uM after 6 hrs by agarose gel electrophoresis; type: functional, cell-based; procedure, shortened: as §3
HL-60 [19] = assay: Induction of mitochondrial pathway-dependent apoptosis in human HL60 cells assessed as caspase 3 activation at 1 to 3 uM; type: functional, cell-based; procedure, shortened: as §2
HT-29 = assay: Anticancer activity against human HT-29 cells; type: functional, cell-based
[20] = Cytotoxicity against human HPC cells after 48 hrs; type: cell-based
HL-60 [21] = assay: Anticancer activity against human HL60 cells; type: functional, cell-based
CCRF-CEM [22] = assay: Anticancer activity against human CEM cells after 72 hrs; type: functional, cell-based
HSC-2 [23] = assay: Cytotoxicity against human HSC2 cells after 48 hrs; type: functional; conditions: HSC-2, 48 h
K562 = assay: Anticancer activity against human K562 cells; type: functional, cell-based
HSC-3 [24] = assay: Selectivity index, ratio of average CC50 for normal human cell line to CC50 for human HSC3 cells
Rattus norvegicus [25] = assay: Neurotoxicity in rat at 50 mg/kg, po measured upto 4 hrs by rotarod method; type: toxicity, organism-based; parameters: dose 50 mg/kg, route oral; conditions: in vivo
Procedure, shortened: (§4)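 Rats given a single oral dose of 50 mg/kg; monitored intermittently over 4 h for fatalities and neurological deficit.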

Rattus norvegicus [26] = assay: Toxicity in rat assessed as mortality at 50 mg/kg, po measured upto 4 hrs; type: organism-based; parameters: dose 50 mg/kg, route oral; conditions: in vivo; procedure, shortened: as §4
Mus musculus [27] = assay: Neurotoxicity in mouse at 30 to 300 mg/kg, ip after 4 hrs by rotarod method; type: toxicity, organism-based; parameters: dose 30-300 mg/kg, route intraperitoneal; conditions: in vivo
Procedure, shortened: (§5)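 Mice given 30, 100 and 300 mg/kg by intraperitoneal injection; animals scored for mortality and neurotoxicity at 0.5 and 4 h after dosing.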

Mus musculus [28] = assay: Neurotoxicity in mouse at 30 to 300 mg/kg, ip after 0.5 hrs by rotarod method; type: toxicity, organism-based; parameters: dose 30-300 mg/kg, route intraperitoneal; conditions: in vivo; procedure, shortened: as §5
[29] = Toxicity in mouse harboring P-388 cells; type: organism-based
[30] = Toxicity in mouse harboring L1210 cells; type: organism-based

Row | Compound | IC50 (HCT-116) [nM] | Ratio IC50 (CCRF-CEM [2]) | IC50 (L1210 [3]) [nM] | CC50 (HSC-3 [4]) [nM] | IC50 (COLO 205) [nM] | CC50 at 48 h [5] [nM] | CC50 (HSC-4 [6]) [nM] | IC50 (SW-620) [nM] | Activity (Mus musculus [7]) | Ratio (HSC-4 [9]) | CC50 (HL-60 [10]) [nM] | Ratio (HL-60 [11]) | CC50 at 48 h [12] [nM] | IC50 [13] [nM] | Activity (Mus musculus [14]) | Ratio (HSC-2 [16]) | IC50 (HT-29) [nM] | IC50 (CCRF-CEM [22]) [nM] | CC50 (HSC-2 [23]) [nM] | Ratio (HSC-3 [24]) | also measured
1 | O=C1/C(=C/c2ccc(Cl)cc2)CN(C(=O)CCSCCO)C/C1=C\c1ccc(Cl)cc1 | 170 | 3.6 | 6470 | 970 | 460 | 8600 | 510 | 170 | Non-toxic | 15.8 | 1000 | 8 | 8300 | 420 | Non-toxic | 17.1 | 260 | 690 | 470 | 8.3 | Ratio IC50 (MOLT-4): 7.6; Ratio IC50 (L1210 [1]): 43; Activity (HSC-2 [8]): Active; IC50 (HCC 2998): 1100 nM; Activity (HSC-2 [15]): Active; IC50 (HCT-15): 260 nM; IC50 (KM12): 190 nM; IC50 (RPMI-8226): 80 nM; IC50 (CCRF-CEM [17]): 210 nM; Activity (HL-60 [18]): Active; Activity (HL-60 [19]): Active; CC50 at 48 h [20]: 7200 nM; IC50 (HL-60 [21]): 320 nM; IC50 (K562): 100 nM
2 | Cc1ccc(/C=C2\CN(C(=O)CCSCCO)C/C(=C\c3ccc(C)cc3)C2=O)cc1 | – | 2.3 | 5910 | 1700 | – | 8400 | 1200 | – | Non-toxic | 6.9 | 2100 | 4 | 9100 | 1850 | Non-toxic | 9.4 | – | 1100 | 890 | 4.9 | Activity (Rattus norvegicus [25]): Non-toxic; Activity (Rattus norvegicus [26]): Non-toxic; CC50 at 48 h [20]: 7500 nM
3 | COc1ccc(/C=C2\CN(C(=O)CCSCCS(=O)(=O)O)C/C(=C\c3ccc(OC)cc3)C2=O)cc1 | 33100 | – | 227000 | – | > 100000 | – | – | 38000 | – | – | – | – | – | 156000 | Non-toxic | – | 41700 | 199000 | – | – | Activity (Mus musculus [27]): Toxic; Activity (Mus musculus [28]): Toxic; IC50 (HCC 2998): 30900 nM; IC50 (HCT-15): > 100000 nM; IC50 (KM12): 30200 nM; IC50 (RPMI-8226): 24500 nM; IC50 (CCRF-CEM [17]): > 100000 nM; IC50 (HL-60 [21]): > 100000 nM; IC50 (K562): 55000 nM
4 | COc1ccc(/C=C2\CN(C(=O)CCSCCS)C/C(=C\c3ccc(OC)cc3)C2=O)cc1 | – | – | 10900 | – | – | – | – | – | – | – | – | – | – | 2770 | Non-toxic | – | – | 3200 | – | – | Activity (Mus musculus [28]): Toxic
5 | COc1ccc(/C=C2\CN(C(=O)CCSCCO)C/C(=C\c3ccc(OC)cc3)C2=O)cc1 | 1510 | 6.6 | 19600 | 3300 | 2510 | 16000 | 2400 | 2140 | Non-toxic | 6.5 | 3200 | 4.9 | 17000 | 1660 | Non-toxic | 6.5 | 2400 | 3510 | 2410 | 4.8 | Ratio IC50 (MOLT-4): 2; Ratio IC50 (L1210 [1]): 6.6; IC50 (HCC 2998): 2000 nM; IC50 (HCT-15): 2190 nM; IC50 (KM12): 1980 nM; IC50 (RPMI-8226): 330 nM; IC50 (CCRF-CEM [17]): 470 nM; CC50 at 48 h [20]: 14000 nM; IC50 (HL-60 [21]): 1700 nM; IC50 (K562): 2880 nM
6 | N[C@@H](Cc1ccc(N(CCCl)CCCl)cc1)C(=O)O [MELPHALAN] | – | – | – | 25000 | – | – | 32000 | – | – | 6.6 | 1400 | 150 | – | – | – | 24.1 | 46800 | – | 8700 | 8.4 | LD50 [29]: 21.7 mg/kg; LD50 [30]: 21.7 mg/kg
